This is an account of results in ChEMBL document CHEMBL1138329, “Pharmacokinetic/pharmacodynamic model-guided identification of hypoxia-selective 1,2,4-benzotriazine 1,4-dioxides with antitumor activity: the role of extravascular transport” (J Med Chem, 2007).

For series [1], the system named is HT-29. Nature of the series: Cytotoxicity against human HT29 cells under hypoxic conditions after 4 hrs. It is filed as functional, cell-based. As to conditions: HT-29, 4 h.
Series [2] relates to SiHa. Nature of the series: Cytotoxicity against human SiHa cells under hypoxic conditions after 4 hrs. The class given is functional, cell-based.
Series [3] is described as follows: Solubility in culture medium in presence of 5% fetal calf serum. The class given is physicochemical. As to conditions: culture medium with 5% fetal calf serum.
Series [4] has as its system SiHa. Briefly: Ratio of IC50 for SiHa cells under oxic conditions to hypoxic conditions after 4 hrs. The class given is functional, Homo sapiens.
The test system of series [5] is HT-29. Briefly: Ratio of IC50 for HT29 cells under oxic conditions to hypoxic conditions after 4 hrs. The class given is functional, Homo sapiens.
In series [6] the test system is HT-29. Briefly: Diffusion coefficient, D in HT29 multicellular layers. It is filed as ADME, cell-based. As to conditions: human. Put shortly:
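HT29 multicellular layers were grown 3 days on collagen-coated Teflon membranes, equilibrated 60 min under 95% O2/5% CO2 at 37 °C, then placed in a diffusion chamber. Donor and receiver were sampled up to 5 h and assayed by HPLC. D came from fitting both profiles to a Fickian model with membrane and MCL in series, corrected by support-only Ds.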

The test system of series [7] is HT-29. Nature of the series: Effect on human HT29 cells under hypoxic conditions assessed as drug level causing 10% clonogenic survival. It is filed as functional. A digest of the protocol:
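HT29 suspensions (1 or 2 × 10^6 cells/mL) in serum-free medium were stirred under 5% CO2/95% N2 for 90 min. Drug was added from deoxygenated DMSO stock at a level giving about 10% survival at 1 h, and samples were taken up to 3 h. Clonogenic survival (14 days, methylene blue) was fitted with the HPLC concentration–time data, and the 10% survival exposure was interpolated.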

Take `[O-][n+]1nc(NCCN2CCCCC2)[n+]([O-])c2ccccc21`: the IC50 (in general, the point on the concentration scale where inhibition reaches its midpoint) was 1.8 µM in series [1] and 1.1 µM in series [2]. In addition, the solubility (in general, the dissolved amount per volume that the medium holds) in series [3] was over 49 mM. For the same compound, the “Ratio IC50” value in series [4] was 55; in series [5], 24. This compound also registered a D in series [6] of 7.23e-07 cm²/s. Further, the Activity in series [7] is 2.8 µM·h.

As to `COc1ccc2c(c1)[n+]([O-])c(NCCCN1CCOCC1)n[n+]2[O-]`, the figures for the concentration for half-maximal inhibition (IC50) in series [1] and in series [2] were 22 µM and 10.2 µM, respectively. The solubility in series [3] is over 44 mM. For the same compound, the “Ratio IC50” value in series [4] is 447; in series [5], over 8. The Activity in series [7] is 149.7 µM·h.

Take `CN(C)CCCNc1n[n+]([O-])c2ccccc2[n+]1[O-]`: the half-inhibitory concentration (IC50) in series [1] is 3.4 µM; in series [2], 2.3 µM. Also, the solubility in series [3] amounted to 38 mM. Moreover, the entries for the “Ratio IC50” value in series [4] and in series [5] were 82 and 49, respectively. In addition, the D in series [6] was 1.87e-07 cm²/s. Besides, the Activity in series [7] was 7.8 µM·h.

As for `CC1CCCC(C)N1CCNc1n[n+]([O-])c2ccccc2[n+]1[O-]` (stereo unspecified), the IC50 amounted to 2.2 µM in series [1] and 0.9 µM in series [2]. The solubility in series [3] came to 48 mM. Further, the “Ratio IC50” value in series [4] is recorded as 41; in series [5], 15. Also, in series [6], the D is 6.81e-07 cm²/s. The Activity in series [7] amounted to 5.7 µM·h.

For the compound `CCN(CC)CCNc1n[n+]([O-])c2ccc(Cl)cc2[n+]1[O-]`, the results for the IC50 in series [1] and in series [2] were 0.3 µM and 0.2 µM, respectively. The solubility in series [3] is 23 mM. In addition, the “Ratio IC50” value in series [4] was 28; in series [5], 43.

For `[O-][n+]1nc(NCCN2CCCCC2)[n+]([O-])c2cc(Cl)ccc21`, the IC50 in series [1] stood at 0.4 µM; in series [2] it was 0.2 µM. In addition, the solubility in series [3] amounted to 3.2 mM. Further, the “Ratio IC50” value is on record as 18 in series [4] and 19 in series [5]. The compound also came in with a D in series [6] of 1.1e-06 cm²/s.

Consider `CCCN(CCC)CCNc1n[n+]([O-])c2ccc(Cl)cc2[n+]1[O-]`, for which the values for the IC50 in series [1] and in series [2] were 0.6 µM and 0.3 µM, respectively. Besides, the solubility in series [3] came to 0.6 mM. In addition, the entries for the “Ratio IC50” value in series [4] and in series [5] were 21 and 9, respectively.

Regarding `COc1ccc2c(c1)[n+]([O-])c(NCCCN1CCC(C#N)C1)n[n+]2[O-]` (stereo unspecified), the IC50 in series [1] was 40.6 µM; in series [2], 31.9 µM. For the same compound, the solubility in series [3] was found to be 47 mM. The results for the “Ratio IC50” value in series [4] and in series [5] were 36 and 41, respectively. For the same compound, the Activity in series [7] was found to be 211.4 µM·h.

Regarding `CCN(CC)CCNc1n[n+]([O-])c2ccc(C)cc2[n+]1[O-]`, the 50% inhibitory concentration (IC50) was 1 µM in series [1] and 0.3 µM in series [2]. Further, the solubility in series [3] was over 49 mM. For the same compound, the “Ratio IC50” value in series [4] was 35; in series [5], 51. The Activity in series [7] was found to be 8.3 µM·h.

Take `CCOc1ccc2c(c1)[n+]([O-])c(NCCCN1CCOCC1)n[n+]2[O-]`: the half-maximal inhibitory concentration (IC50) in series [1] was 18 µM; in series [2], 7.6 µM. Besides, the solubility in series [3] is over 51 mM. The “Ratio IC50” value in series [4] is reported as 140; in series [5], 52. Moreover, in series [7], the Activity was determined as 260.6 µM·h.

Regarding `Cc1ccc2c(c1)[n+]([O-])c(NCCCN1CCC(C#N)C1)n[n+]2[O-]` (stereo unspecified), the 50% inhibitory concentration (IC50) in series [1] was determined as 14.1 µM; in series [2] it was 9.2 µM. For the same compound, in series [3], the solubility came to 49 mM. Besides, the “Ratio IC50” value in series [4] and in series [5] was 54 in each case. In addition, the Activity in series [7] turned out to be 62.2 µM·h.

For `CC(C)(C)c1ccc2c(c1)[n+]([O-])c(NCCN1CCCCC1)n[n+]2[O-]`, the IC50 in series [1] worked out at 4 µM; in series [2], 0.6 µM. Further, the solubility in series [3] amounted to 28 mM. Also, the “Ratio IC50” value is 121 in series [4] and 31 in series [5]. In series [6], the D worked out at 1.5e-06 cm²/s. For the same compound, the Activity in series [7] is 30.3 µM·h.

For the compound `CC(C)(C)c1ccc2c(c1)[n+]([O-])c(NCCN1CCOCC1)n[n+]2[O-]`, the half-maximal inhibitory concentration (IC50) in series [1] was 61.2 µM; in series [2], 10.9 µM. Besides, the solubility in series [3] worked out at 1.8 mM. The “Ratio IC50” value in series [4] amounted to 55; in series [5], 13.

As for `CCCN(CCC)CCNc1n[n+]([O-])c2ccc(C(C)(C)C)cc2[n+]1[O-]`, the results for the IC50 in series [1] and in series [2] were 8.3 µM and 3.8 µM, respectively. The solubility in series [3] amounted to 32 mM. Also, the “Ratio IC50” value is on record as 35 in series [4] and 18 in series [5]. In series [6], this compound had a D of 1.75e-06 cm²/s. Also, in series [7], the Activity is 66.6 µM·h.

Take `COc1ccc2c(c1)[n+]([O-])c(NCCN1CCOCC1)n[n+]2[O-]`: the half-inhibitory concentration (IC50) in series [1] worked out at 103 µM; in series [2], 40.9 µM. For the same compound, the solubility in series [3] stood at 48 mM. The figures for the “Ratio IC50” value in series [4] and in series [5] were 70 and over 39, respectively.

Turning to `[O-][n+]1nc(NCCN2CCCC2)[n+]([O-])c2ccccc21`, the IC50 came to 0.6 µM in series [1] and 0.2 µM in series [2]. For the same compound, the solubility in series [3] stood at 61 mM. In addition, the results for the “Ratio IC50” value in series [4] and in series [5] were 132 and 70, respectively. Further, the Activity in series [7] came out at 3.6 µM·h.

As for `CN(C)CCNc1n[n+]([O-])c2ccccc2[n+]1[O-]`, the half-maximal inhibitory concentration (IC50) turned out to be 0.7 µM in series [1] and 0.2 µM in series [2]. Besides, in series [3], the solubility amounted to 50 mM. In addition, the “Ratio IC50” value in series [4] turned out to be 157; in series [5], 80. The Activity in series [7] turned out to be 3.2 µM·h.

For the compound `CC(C)c1ccc2c(c1)[n+]([O-])c(NCCN(C)C)n[n+]2[O-]`, the 50% inhibitory concentration (IC50) in series [1] amounted to 1.9 µM; in series [2], 1.1 µM. Besides, the solubility in series [3] came out at 42 mM. Also, the “Ratio IC50” value in series [4] is 104; in series [5] it was 120. Further, in series [7], the Activity was 11.6 µM·h.

Regarding `CCN(CC)CCNc1n[n+]([O-])c2ccc(C(C)C)cc2[n+]1[O-]`, the IC50 in series [1] is 2 µM; in series [2], 0.8 µM. Further, the solubility in series [3] was found to be 45 mM. The results for the “Ratio IC50” value in series [4] and in series [5] were 113 and 122, respectively. The Activity in series [7] was found to be 18.6 µM·h.

With `CC(C)c1ccc2c(c1)[n+]([O-])c(NCCN1CCCCC1)n[n+]2[O-]`, the IC50 in series [1] came out at 2.7 µM; in series [2], 1.1 µM. Moreover, the solubility in series [3] was determined as 18 mM. The “Ratio IC50” value in series [4] is on record as 65; in series [5], 41. Further, the Activity in series [7] came to 15.2 µM·h.

`CCCN(CCC)CCNc1n[n+]([O-])c2ccc(C(C)C)cc2[n+]1[O-]`: the IC50 turned out to be 4.4 µM in series [1] and 0.9 µM in series [2]. Besides, the solubility in series [3] is 39 mM. Also, the figures for the “Ratio IC50” value in series [4] and in series [5] were 65 and 35, respectively. For the same compound, in series [7], the Activity is 41.6 µM·h.

`CCN(CC)CCNc1n[n+]([O-])c2ccc(C(C)(C)C)cc2[n+]1[O-]`: the IC50 in series [1] is 4.3 µM; in series [2] it was 0.9 µM. Moreover, the solubility in series [3] was over 48 mM. The “Ratio IC50” value in series [4] was determined as 90; in series [5] it was 37. Besides, the Activity in series [7] came out at 33.1 µM·h.

Regarding `CCc1ccc2c(c1)[n+]([O-])c(NCCN1CCCCC1)n[n+]2[O-]`, the IC50 in series [1] was 1.5 µM; in series [2], 1 µM. Further, the solubility in series [3] was determined as 39 mM. In addition, the “Ratio IC50” value in series [4] is 50; in series [5] it was 65. The Activity in series [7] was determined as 11.9 µM·h.

For `CC(C)c1ccc2c(c1)[n+]([O-])c(NCCN1CCOCC1)n[n+]2[O-]`, the half-inhibitory concentration (IC50) is 45.1 µM in series [1] and 15.5 µM in series [2]. Also, in series [3], the solubility amounted to 30 mM. Further, the “Ratio IC50” value in series [4] is given as 33; in series [5] it was 14. Besides, the Activity in series [7] is 217.8 µM·h.

Consider `COc1ccc2c(c1)[n+]([O-])c(NCCN1C(C)CCCC1C)n[n+]2[O-]` (stereo unspecified), for which the figures for the IC50 in series [1] and in series [2] were 3.9 µM and 1 µM, respectively. In addition, in series [3], the solubility is 29 mM. Besides, the “Ratio IC50” value in series [4] is recorded as 121; in series [5] it was 34. The Activity in series [7] was 26.1 µM·h.
